Measured values of several laboratories.
Compare with care: the assays were run in different laboratories.
Medium: plasma

| SMILES | test system | setting | quantity | value |
| --- | --- | --- | --- | --- |
| CCc1nc2c(C)cc(N3CCN(CC(=O)N4CC(O)C4)CC3)cn2c1N(C)c1nc(-c2ccc(F)cc2)c(C#N)s1 | human | oral, 20 mg, single dose, fed, healthy volunteers | AUC(0-inf) | 500 ng·h/mL |
| CC(C)n1cc(C#N)c2cc(-n3cc(C(=O)O)cn3)ccc21 | human | oral, 100 mg, single dose, fasted, healthy volunteers | AUC(0-inf) | 19600 ng·h/mL |
| COc1cc(C(=O)NC2CCN(C)CC2)c(F)cc1Nc1ncc(C(F)(F)F)c(Oc2cccc3c2C(=O)N(C)C3)n1 | human | oral, 300 mg, multiple doses, once daily, steady state, patients | AUC | 79.6 µM·h |
| Cn1c(=O)oc2ccc(-c3ccc(C[C@@H](C#N)NC(=O)[C@@H]4CNCCCO4)cc3)cc21 | male human | oral, 15 mg, single dose, healthy volunteers | AUC | 4.17 µM·h |
| COCCOc1cnc2ccn([C@H](C)c3nnc4c(F)cc(-c5cnn(C)c5)cn34)c(=O)c2c1 | human | oral, 300 mg, multiple doses, once daily, patients | AUC(0-t) | 55900 ng·h/mL |
| Cc1ccc(C(=O)N(CCCN)[C@@H](c2oc3cc(Cl)ccc3c(=O)c2Cc2ccccc2)C(C)C)cc1 | human | intravenous, 5 mg/m², single dose, patients, infusion | AUC | 8960 ng·h/mL |
| CO[C@@H]1[C@H](OC(=O)N2CC(CCN3CCOCC3)C2)CC[C@]2(CO2)[C@H]1[C@@]1(C)O[C@@H]1CC=C(C)C | human | subcutaneous, 4.8 mg, single dose, healthy volunteers | AUC(0-t) | 21.6 ng·h/mL |
| COc1ccc([C@@H]2CN(C(=O)[C@@H](O)CO)C[C@@]2(C)[C@@H](C)O)cc1OC1CN(c2ccc(C)cn2)C1 | human | oral, 0.1 mg, single dose, healthy volunteers | AUC(0-inf) | 59.1 ng·h/mL |
| CC(C)(O)c1ccccc1-c1ccc2[nH]c(/C=C/c3ccc(C(F)(F)F)cc3)nc2c1 | male human | oral, 30 mg, single dose, fasted, healthy volunteers | AUC(0-t) | 5160 ng·h/mL |
| Cn1cc(-c2ccc(S(=O)(=O)[C@@H]3C[C@@H](C(=O)NC4(C#N)CC4)N(C(=O)C4(C(F)(F)F)CC4)C3)c(C(F)(F)F)c2)cn1 | human | oral, 600 mg, single dose, fasted, healthy volunteers | AUC(0-inf) | 28700 ng·h/mL |
